Measured values from ChEMBL document CHEMBL4837222, “Design and synthesis of novel benzothiophene analogs as selective estrogen receptor covalent antagonists against breast cancer” (Eur J Med Chem, 2021).

Key:
MCF7 [1] = assay: Cell cycle arrest in human MCF7 cells assessed as accumulation at G0/G1 phase at 1 uM measured after 48 hrs by propidium iodide staining based flow cytometric analysis (reference value: 24.44%); assay type: functional
Ishikawa = assay: Antiproliferative activity against human Ishikawa cells assessed as reduction in cell growth incubated for 48 hrs by CCK8 assay; assay type: functional, cell-based
Summary of the method: (§1)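 CCK-8 viability assay. Cells seeded at 4000/well in 10% FBS medium for 24 h, then given compound diluted from DMSO stocks into 2% FBS medium at 100, 50, 25, 12.5, 6.25 and 3.125 µM (0.1% DMSO final). After 48 h, CCK-8 was added (0.5 mg/mL) for 2 h at 37 °C and OD450 read. Triplicates; IC50 fitted from mean viability.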

MCF7 [2] = assay: Induction of apoptosis in human MCF7 cells assessed as early apoptotic cells at 5 uM incubated for 24 hrs by Annexin-V-FITC/propidium iodide staining based flow cytometric analysis (reference value: 0.8%); assay type: functional
MCF7 [3] = assay: Induction of apoptosis in human MCF7 cells assessed as necrotic cells at 5 uM incubated for 24 hrs by AnnexinV-FITC/propidium iodide staining based flow cytometric analysis (reference value: 0.4%); assay type: functional
MCF7 [4] = assay: Cell cycle arrest in human MCF7 cells assessed as accumulation at G2/M phase at 10 uM measured after 48 hrs by propidium iodide staining based flow cytometric analysis (reference value: 12.24%); assay type: functional
MCF7 [5] = assay: Induction of apoptosis in human MCF7 cells assessed as late apoptotic cells at 10 uM incubated for 24 hrs by AnnexinV-FITC/propidium iodide staining based flow cytometric analysis (reference value: 0.7%); assay type: functional
MCF7 [6] = assay: Cell cycle arrest in human MCF7 cells assessed as accumulation at S phase at 1 uM measured after 48 hrs by propidium iodide staining based flow cytometric analysis (reference value: 63.32%); assay type: functional
MCF7 [7] = assay: Cell cycle arrest in human MCF7 cells assessed as accumulation at G0/G1 phase at 5 uM measured after 48 hrs by propidium iodide staining based flow cytometric analysis (reference value: 24.44%); assay type: functional
[8] = Half life in rat plasma; assay type: ADME, cell-free
[9] = biological target: T1, Estrogen receptor (Homo sapiens) (UniProt P03372); assay: Covalent antagonist activity at ERalpha in human MCF7 cells assessed as decrease in estradiol-induced GREB1 mRNA expression level at 0.25 to 10 uM measured after 24 hrs by RT-PCR analysis; assay type: cell-based; conditions: filed as antagonist, dose 0.25-10 µM
T1 sequence (whole entry): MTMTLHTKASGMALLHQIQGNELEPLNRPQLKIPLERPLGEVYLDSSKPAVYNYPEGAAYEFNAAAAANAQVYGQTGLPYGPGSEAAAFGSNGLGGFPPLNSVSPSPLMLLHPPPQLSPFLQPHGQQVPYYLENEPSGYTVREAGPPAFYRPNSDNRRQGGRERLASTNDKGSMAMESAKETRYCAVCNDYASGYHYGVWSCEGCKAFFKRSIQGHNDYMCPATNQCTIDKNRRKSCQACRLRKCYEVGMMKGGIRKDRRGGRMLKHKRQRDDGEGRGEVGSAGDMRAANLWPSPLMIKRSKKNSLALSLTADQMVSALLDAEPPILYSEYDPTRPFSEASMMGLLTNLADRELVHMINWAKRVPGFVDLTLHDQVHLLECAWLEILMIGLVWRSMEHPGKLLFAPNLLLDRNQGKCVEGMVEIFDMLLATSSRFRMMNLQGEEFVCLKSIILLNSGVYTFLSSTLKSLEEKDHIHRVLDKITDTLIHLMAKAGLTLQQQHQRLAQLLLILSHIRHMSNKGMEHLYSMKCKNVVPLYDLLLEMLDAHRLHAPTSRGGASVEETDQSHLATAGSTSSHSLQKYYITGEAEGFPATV
Summary of the method: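 MCF-7 cells stimulated with estradiol, then co-incubated 24 h with compound at 0.25, 0.5, 1 and 10 µM. RNA was reverse-transcribed and GREB1 or TFF1 measured by SYBR Green qPCR: 95 °C 10 min, then 40 cycles of 95 °C 5 s, 60 °C 60 s, 95 °C 15 s. Normalised to GAPDH, ΔΔCT method.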

MDA-MB-231 = assay: Antiproliferative activity against human MDA-MB-231 cells assessed as reduction in cell growth incubated for 48 hrs by CCK8 assay; assay type: functional, cell-based; conditions: MDA-MB-231, 48 h; summary of the method: as §1
MCF7 [10] = assay: Induction of apoptosis in human MCF7 cells assessed as early apoptotic cells at 1 uM incubated for 24 hrs by AnnexinV-FITC/propidium iodide staining based flow cytometric analysis (reference value: 0.8%); assay type: functional

O=C(/C=C/CNCCOc1ccc(Oc2c(-c3ccc(F)cc3)sc3cc(O)ccc23)cc1)N1CCC1
Activity (MCF7 [1]): 31.21%
IC50 (Ishikawa): 6.56 µM
Activity (MCF7 [2]): 5.3%
Activity (MCF7 [3]): 0.4%
Activity (MCF7 [4]): 18.3%
Activity (MCF7 [5]): 13.2%
Activity (MCF7 [6]): 51.43%
Activity (MCF7 [7]): 37.54%
half-life [8]: 17 h
inhibition [9]: Dose-Dependent Effect
IC50 (MDA-MB-231): > 50 µM
Activity (MCF7 [10]): 0.8%
